Key:
Type in all cases: toxicity, cell-based
[1] = test system: Fibroblast; assay: Multiplex assay against human fibroblast
How it was run: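 Live cells were stained at seeding with Hoechst33342, BioTracker Green Microtubule Cytoskeleton Dye, MitoTracker Red and Annexin V Alexa Fluor 680. Following compound addition, they were imaged on a CQ1 microscope at 37°C and 5% CO2 and gated by CellPathfinder machine learning into Hoechst high-intensity objects or normal cells, with normal cells split into healthy, pyknosed or fragmented nuclei and pyknosed cells into mitotic or apoptotic. Tubulin, mitochondrial-mass and membrane-permeability phenotypes are per cents of healthy-nucleus cells.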

[2] = test system: HEK-293T; assay: Incucyte cell viability with HEK293T; settings: human, 10 µM, compound concentration 10 uM; also: filed as whole numbers so only -1 and 0 and 1 occur
[3] = test system: Fibroblast; assay: Incucyte cell viability with human fibroblast; settings: 10 µM, compound concentration 10 uM; also: filed as whole numbers so only -1 and 0 and 1 occur
[4] = test system: U2OS; assay: Incucyte cell viability with U2OS; settings: human, 10 µM, compound concentration 10 uM; also: filed as whole numbers so only -1 and 0 and 1 occur
[5] = 24 h, 10 µM, compound concentration 10 uM, replicate 1
[6] = 24 h, 10 µM, compound concentration 10 uM, replicate 2
[7] = 48 h, 1 µM, compound concentration 1 uM, replicate 1
[8] = 48 h, 1 µM, compound concentration 1 uM, replicate 2
[9] = 48 h, 10 µM, compound concentration 10 uM, replicate 1
[10] = 48 h, 10 µM, compound concentration 10 uM, replicate 2
[11] = 6 h, replicate number 1, timepoint 6 hours
[12] = 12 h, replicate number 1, timepoint 12 hours
[13] = 18 h, replicate number 1, timepoint 18 hours
[14] = 24 h, replicate number 1, timepoint 24 hours

Compound: Cc1c(P(=S)(c2ccccc2)c2ccccc2)n2ccccc2[n+]1C/C=C/c1ccccc1.[Br-]
- Population Mitotic Cells (%) [1, 5]: 14%
- Population Normal (%) [1, 5]: 81%
- Population Pyknosed Nuclei (%) [1, 5]: 71%
- Population Tubulin-Different-Phenotype (%) [1, 5]: 75%
- Total Cell Count [1, 5]: 138
- Population Apoptotic (%) [1, 6]: 100%
- Population Fragmented Nuclei (%) [1, 6]: 23%
- Population Healthy Nuclei (%) [1, 6]: 38%
- Population Hoechst High Intensity Objects (%) [1, 6]: 26%
- Population Membrane Permeable-Phenotype (%) [1, 6]: 81%
- Population Mitochondria Different-Phenotype (%) [1, 6]: 81%
- Population Mitotic Cells (%) [1, 6]: 0%
- Population Normal (%) [1, 6]: 73%
- Population Pyknosed Nuclei (%) [1, 6]: 38%
- Population Tubulin-Different-Phenotype (%) [1, 6]: 81%
- Total Cell Count [1, 6]: 163
- Population Apoptotic (%) [1, 7]: 60%
- Population Fragmented Nuclei (%) [1, 7]: 33%
- Population Healthy Nuclei (%) [1, 7]: 54%
- Population Hoechst High Intensity Objects (%) [1, 7]: 12%
- Population Membrane Permeable-Phenotype (%) [1, 7]: 6%
- Population Mitochondria Different-Phenotype (%) [1, 7]: 42%
- Population Mitotic Cells (%) [1, 7]: 40%
- Population Normal (%) [1, 7]: 87%
- Population Pyknosed Nuclei (%) [1, 7]: 11%
- Population Tubulin-Different-Phenotype (%) [1, 7]: 64%
- Total Cell Count [1, 7]: 191
- Population Apoptotic (%) [1, 8]: 100%
- Population Fragmented Nuclei (%) [1, 8]: 29%
- Population Healthy Nuclei (%) [1, 8]: 70%
- Population Hoechst High Intensity Objects (%) [1, 8]: 10%
- Population Membrane Permeable-Phenotype (%) [1, 8]: 2%
- Population Mitochondria Different-Phenotype (%) [1, 8]: 48%
- Population Mitotic Cells (%) [1, 8]: 0%
- Population Normal (%) [1, 8]: 89%
- Population Pyknosed Nuclei (%) [1, 8]: 0%
- Population Tubulin-Different-Phenotype (%) [1, 8]: 72%
- Total Cell Count [1, 8]: 123
- Population Apoptotic (%) [1, 9]: 92%
- Population Fragmented Nuclei (%) [1, 9]: 36%
- Population Healthy Nuclei (%) [1, 9]: 21%
- Population Membrane Permeable-Phenotype (%) [1, 9]: 0%
- Population Mitochondria Different-Phenotype (%) [1, 9]: 85%
- Population Mitotic Cells (%) [1, 9]: 7%
- Population Pyknosed Nuclei (%) [1, 9]: 42%
- Population Tubulin-Different-Phenotype (%) [1, 9]: 95%
- Total Cell Count [1, 9]: 141
- Population Apoptotic (%) [1, 10]: 84%
- Population Fragmented Nuclei (%) [1, 10]: 52%
- Population Healthy Nuclei (%) [1, 10]: 18%
- Population Hoechst High Intensity Objects (%) [1, 10]: 32%
- Population Membrane Permeable-Phenotype (%) [1, 10]: 25%
- Population Mitochondria Different-Phenotype (%) [1, 10]: 75%
- Population Mitotic Cells (%) [1, 10]: 15%
- Population Normal (%) [1, 10]: 67%
- Population Pyknosed Nuclei (%) [1, 10]: 29%
- Population Tubulin-Different-Phenotype (%) [1, 10]: 100%
- Total Cell Count [1, 10]: 65
- Growth Rate ([2]; 0 h, replicate number 2, timepoint 0 hours): 1
- Growth Rate [2, 11]: 0
- Growth Rate [2, 12]: 0
- Growth Rate [2, 13]: 0
- Growth Rate [2, 14]: 0
- Growth Rate ([3]; 0 h, replicate number 1, timepoint 0 hours): 0
- Growth Rate [3, 11]: 0
- Growth Rate [3, 12]: 0
- Growth Rate [3, 13]: 0
- Growth Rate [3, 14]: 0
- Growth Rate [4, 11]: 0
- Growth Rate [4, 12]: 0
- Growth Rate [4, 13]: 0
- Growth Rate [4, 14]: 0

From ChEMBL document CHEMBL4689842, “EUbOPEN Chemogenomics Library wave 1” (2021)
